The values that follow come from publication PMC5879491 (Journal of the American Chemical Society, 2018).

For data set [1], the target named is T1, H3R (Homo sapiens, UniProt Q9Y5N1). The data set is classed as binding. To be noted: for effect of illumination of compound solution at 360 ± 20 nm on affinity: data not shown. The gist of the method:
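A 1 mM stock of test compound was either illuminated at 360 ± 20 nm to PSS (checked by LC–MS) or kept dark; all later handling was in darkness. Competition ran at 10^-5 to 10^-12 M against 1.6 nM [3H]-Nα-methylhistamine. Membranes were homogenates of HEK293T cells PEI-transfected 48 h with human H3R (445 isoform). Incubation was 2 h at 25 °C in 50 mM Tris–HCl pH 7.4, followed by GF/C filtration and scintillation counting. Ki was obtained by Cheng–Prusoff; the shift was pKi cis minus pKi trans.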

Data set [2] concerns the target T1, H3R. The experiment in a line: Two-electrode voltage clamp. It is filed as cell-based. (In two-electrode clamp one electrode senses voltage and the other passes current.)
Data set [3] is described as follows: Photostability and fatigue resistance under prolonged or repeated illumination. The data set is classed as physicochemical.
Data set [4] has as its target hH2R (Homo sapiens, UniProt P25021). The experiment in a line: H2R radioligand binding.
Data set [5] can be described thus: Real-time photoisomerization rate by UV-vis under perpendicular illumination. It is filed as physicochemical. Conditions: 25 μM in 50 mM Tris-HCl pH 7.4 + 1% DMSO-d6. The gist of the method: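 Real-time kinetics: test compound at 25 μM in 50 mM Tris–HCl pH 7.4 with 1% DMSO-d6. Illumination alternated between 360 ± 20 nm and 434 ± 9 nm, delivered perpendicular to the spectrometer beam. Spectra were taken at 1 s intervals, with absorbance followed at 344 or 319 nm depending on compound. Photoisomerization half-lives came from fits to the absorbance data.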

Data set [6] concerns the target hH4R (Homo sapiens, UniProt Q9H3N8). The experiment in a line: H4R radioligand binding.

T1 sequence (Q9Y5N1 whole entry, canonical isoform): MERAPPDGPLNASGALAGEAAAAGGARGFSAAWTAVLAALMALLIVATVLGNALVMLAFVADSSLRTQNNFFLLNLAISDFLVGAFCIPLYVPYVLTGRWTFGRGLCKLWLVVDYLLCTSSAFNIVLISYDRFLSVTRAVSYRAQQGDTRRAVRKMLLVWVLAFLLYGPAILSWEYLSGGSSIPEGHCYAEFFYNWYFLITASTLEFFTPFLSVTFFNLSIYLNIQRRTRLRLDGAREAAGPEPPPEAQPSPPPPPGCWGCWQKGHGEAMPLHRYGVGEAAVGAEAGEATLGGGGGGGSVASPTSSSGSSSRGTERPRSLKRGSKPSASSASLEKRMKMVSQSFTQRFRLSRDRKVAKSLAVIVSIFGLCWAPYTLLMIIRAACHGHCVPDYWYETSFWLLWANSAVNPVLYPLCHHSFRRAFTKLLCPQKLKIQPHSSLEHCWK
hH4R, sequence (Q9H3N8 whole entry): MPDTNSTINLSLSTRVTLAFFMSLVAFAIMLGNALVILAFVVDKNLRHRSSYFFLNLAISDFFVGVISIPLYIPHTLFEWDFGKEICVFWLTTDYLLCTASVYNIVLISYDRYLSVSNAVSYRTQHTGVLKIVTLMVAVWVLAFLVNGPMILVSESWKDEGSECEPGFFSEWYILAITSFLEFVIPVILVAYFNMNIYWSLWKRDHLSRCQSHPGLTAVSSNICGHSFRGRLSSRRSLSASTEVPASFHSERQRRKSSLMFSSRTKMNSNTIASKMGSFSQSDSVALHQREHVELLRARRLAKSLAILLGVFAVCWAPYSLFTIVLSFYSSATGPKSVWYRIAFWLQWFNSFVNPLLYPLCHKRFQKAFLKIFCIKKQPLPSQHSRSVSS
hH2R, sequence (P25021 whole entry): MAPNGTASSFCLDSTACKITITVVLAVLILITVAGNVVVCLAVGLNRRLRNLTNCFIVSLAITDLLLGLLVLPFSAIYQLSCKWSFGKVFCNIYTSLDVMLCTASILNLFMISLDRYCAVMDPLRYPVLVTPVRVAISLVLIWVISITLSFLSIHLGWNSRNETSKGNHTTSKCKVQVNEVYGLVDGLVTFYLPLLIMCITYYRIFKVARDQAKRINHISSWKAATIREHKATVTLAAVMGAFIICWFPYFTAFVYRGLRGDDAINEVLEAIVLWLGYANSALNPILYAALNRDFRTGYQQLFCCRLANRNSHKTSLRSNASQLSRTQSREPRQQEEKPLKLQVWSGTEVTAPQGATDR

On to `O=C(c1ccc2cc(OCCCN3CCCCC3)ccc2c1)N1CCCC1` [Compound 1], for which the “effect of illumination of compound solution at 360 ± 20 nm on affinity” value in data set [1] is on record as “not affected”.

As for `O=C(c1cccc(/N=N/c2cccc(OCCCN3CCCCC3)c2)c1)N1CCCC1` [Compound 28], the “change in current upon superfusion of compound only” value in data set [2] (noninjected and H3R-GIRK expressing oocytes) is recorded as “did not result in changes in current”. Moreover, the “photodegradation (1H NMR and LC-MS)” value in data set [3] (48 h illumination at 360 ± 20 nm, 0.77 mW/mm^2) is recorded as “no apparent photodegradation”. Besides, the “resistance to fatigue / photobleaching” value in data set [3] (over 1000 isomerization cycles, 360 ± 20 and 434 ± 9 nm, 20 s intervals) is listed as “highly resistant to photobleaching”. For the same compound, the “increase in H3R binding affinity upon photoisomerization” value in data set [1] (illumination at 360 nm, PSS cis vs trans, listed as VUF14738) is reported as “over 10 fold”. In addition, the “affinity for H2R” value in data set [4] is “no measurable affinity”. Moreover, the results for the photoisomerization half-life in data set [5] (illumination 360 ± 20 nm) and in data set [5] (illumination 434 ± 9 nm) were 16 ± 0.9 s and 11 ± 0.3 s, respectively. Moreover, in data set [6], the “affinity for H4R” value is “no measurable affinity”.

Consider `NCCc1c[nH]cn1` [Histamine], for which the “effect of illumination of compound solution at 360 ± 20 nm on affinity” value in data set [1] was “not affected”.

In the case of `NC(=NCc1ccc(Cl)cc1)SCCCc1cnc[nH]1` [clobenpropit], the “inhibition of GIRK channel activation by histamine (1 μM)” value in data set [2] (simultaneous superfusion, 1 μM) is “fully inhibited”.

For pertussis toxin, in data set [2] (pretreating the oocytes, 1.37 ng/oocyte), the “inhibition of GIRK channel activation by histamine (1 μM)” value was “fully inhibited”.
